Source: ChEMBL document CHEMBL4350968, “Structure Guided Design, Synthesis, and Biological Evaluation of Novel Benzosuberene Analogues as Inhibitors of Tubulin Polymerization” (J Med Chem, 2019)
Calls of active or inactive are those of the source. The rule behind the calls is not given here.

Legend:
DU-145 = test: Cytotoxicity against human DU145 cells assessed as growth inhibition measured after 48 hrs by SRB assay; format: functional; conditions: DU-145, 48 h
Tubulin (Homo sapiens) [1] = target: T1, Tubulin (Homo sapiens) (UniProt P68371+Q9H4B7+P0DPH7+P68366+Q13509+Q71U36+P04350+Q3ZCM7+P07437+P68363+Q9BQE3+Q6PEY2+Q13885+Q9BVA1+Q9BUF5); test: Inhibition of [3H]colchicine binding to tubulin (unknown origin) at 5 uM measured after 10 mins by beckman scintillation counting method relative to control; format: protein-complex assay
How it was run: (§1)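 Each 0.1 mL mix held 1.0 µM tubulin, 5.0 µM [3H]colchicine, 5% DMSO and compound at 1.0 or 5.0 µM. Stabilising components were 1.0 M monosodium glutamate pH 6.6, 0.5 mg/mL BSA, 0.1 M glucose-1-phosphate, 1.0 mM MgCl2 and 1.0 mM GTP. After 10 min at 37 °C, reactions were stopped with ice-cold water and filtered on DEAE-cellulose. Bound label was counted and percent inhibition taken versus no-inhibitor samples, correcting for filter binding without tubulin.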

Tubulin = Tubulin (Bos taurus, UniProt Q6B856+Q862L2+Q862F3); test: Inhibition of bovine brain tubulin polymerization preincubated for 15 mins followed by GTP addition and measured for 20 mins by turbidimetry-based spectrophotometric method
How it was run: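 Mixtures held 10 µM purified bovine brain tubulin, 0.8 M monosodium glutamate pH 6.6, 4% DMSO and varied compound concentrations. These were preincubated 15 min at 30 °C without GTP, then chilled to 0 °C, and GTP was added to 0.4 mM final. Temperature was raised to 30 °C and turbidity followed at 350 nm for 20 min.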

SK-OV-3 = test: Cytotoxicity against human SKOV3 cells assessed as growth inhibition measured after 48 hrs by SRB assay; format: functional; conditions: SK-OV-3, 48 h
NCI-H460 = test: Cytotoxicity against human NCI-H460 cells assessed as growth inhibition measured after 48 hrs by SRB assay; format: functional; conditions: NCI-H460, 48 h
PC-3 [2] = test: Induction of vascular damage in human PC3 cells harboring DAB2IP-luc xenografted in Copenhagen rat assessed as reduction in light emission at 10 mg/kg, ip administered 24 hrs prior to 40 mg/kg, ip dosing for 4 hrs followed by CA4P dosing at 30 mg/kg, ip and measured after 4 to 24 hrs by bioluminescence imaging analysis; format: functional, organism-based
How it was run: (§2)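 Male Copenhagen rats (about 6 weeks old, 100-120 g) were implanted s.c. in the right thigh with 5 X 10⁵ PC3-DAB2IP-luc cells in 30% Matrigel. Tumors were at least 1 cm in diameter before treatment. Prodrug in saline (25 mg/mL) was given IP, one rat per regimen. Under isoflurane, 120 mg/kg D-luciferin was injected s.c. fresh at baseline, 4 h and 24 h. Tumor ROI light emission was followed over about 30 min.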

PC-3 [3] = test: Induction of vascular damage in human PC3 cells harboring DAB2IP-luc xenografted in Copenhagen rat assessed as reduction in light emission at 10 mg/kg, ip measured after 4 to 24 hrs by Bioluminescence imaging analysis; format: functional, organism-based; how it was run: as §2
[4] = Toxicity in Copenhagen rat xenografted with human PC3 cells harboring DAB2IP-luc at 80 mg/kg, ip measured after 4 to 24 hrs; format: organism-based; conditions: in vivo
[5] = Toxicity in Copenhagen rat xenografted with human PC3 cells harboring DAB2IP-luc at 40 mg/kg, ip measured after 48 hrs; format: organism-based; conditions: in vivo
PC-3 [6] = test: Induction of vascular damage in human PC3 cells harboring DAB2IP-luc xenografted in Copenhagen rat assessed as reduction in light emission at 40 mg/kg, ip measured after 24 to 48 hrs by Bioluminescence imaging analysis; format: functional, organism-based; how it was run: as §2
PC-3 [7] = test: Induction of vascular damage in human PC3 cells harboring DAB2IP-luc xenografted in Copenhagen rat assessed as reduction in light emission at 10 mg/kg, ip administered 6 hrs prior to 40 mg/kg, ip dosing and measured after 4 hrs by bioluminescence imaging analysis relative to control; format: functional; design: scale not given: the % may be the effect or the level left; how it was run: as §2
PC-3 [8] = test: Induction of vascular damage in human PC3 cells harboring DAB2IP-luc xenografted in Copenhagen rat assessed as reduction in light emission at 40 mg/kg, ip measured after 4 hrs by Bioluminescence imaging analysis; format: functional, organism-based; how it was run: as §2
PC-3 [9] = test: Induction of vascular damage in human PC3 cells harboring DAB2IP-luc xenografted in Copenhagen rat assessed as reduction in light emission at 80 mg/kg, ip measured after 4 to 24 hrs by Bioluminescence imaging analysis; format: functional, organism-based; how it was run: as §2
PC-3 [10] = test: Induction of vascular damage in human PC3 cells harboring DAB2IP-luc xenografted in Copenhagen rat assessed as reduction in light emission at 10 mg/kg, ip administered 6 hrs prior to 40 mg/kg, ip dosing and measured after 24 hrs by bioluminescence imaging analysis; format: functional, organism-based; how it was run: as §2
Tubulin (Homo sapiens) [11] = target: T1, Tubulin (Homo sapiens); test: Inhibition of [3H]colchicine binding to tubulin (unknown origin) at 0.5 uM measured after 10 mins by beckman scintillation counting method relative to control; format: protein-complex assay
Tubulin (Homo sapiens) [12] = target: T1, Tubulin (Homo sapiens); test: Inhibition of [3H]colchicine binding to tubulin (unknown origin) measured after 10 mins by beckman scintillation counting method relative to control; format: protein-complex assay
How it was run: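 The 0.1 mL mix held 1.0 µM tubulin, 5.0 µM [3H]colchicine, 5% DMSO and compound at 1.0 or 5.0 µM. It also held 1.0 M monosodium glutamate (pH 6.6), 0.5 mg/mL BSA, 0.1 M glucose-1-phosphate, 1.0 mM MgCl2 and 1.0 mM GTP. After 10 min at 37 °C the reaction was stopped on ice, the mix filtered through DEAE-cellulose and counted. Percent inhibition was taken against the no-inhibitor control, corrected for label bound without tubulin.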

Tubulin (Homo sapiens) [13] = target: T1, Tubulin (Homo sapiens); test: Inhibition of [3H]colchicine binding to tubulin (unknown origin) at 1 uM measured after 10 mins by beckman scintillation counting method relative to control; format: protein-complex assay; how it was run: as §1

Row | SMILES | GI50 (DU-145) | inhibition (Tubulin (Homo sapiens) [1]) | IC50 (Tubulin) | GI50 (SK-OV-3) | GI50 (NCI-H460) | also measured
1 | COc1ccc2c(c1O)CCCC(Br)=C2c1cc(OC)c(OC)c(OC)c1 | 36.2 nM | 88% | 390 nM | 22.1 nM | 35.3 nM | –
2 | COCCOCCOc1c(OC)ccc2c1CCCC=C2c1cc(OC)c(OC)c(OC)c1 | 5660 nM | – | > 20000 nM | 6520 nM | 1900 nM | –
3 | COc1cc(C2=CCCCc3c2ccc(OC)c3OCCO)cc(OC)c1OC | 3760 nM | – | > 20000 nM | 3220 nM | 855 nM | –
4 | COc1ccc2c(c1CO)CCCC=C2c1cc(OC)c(OC)c(OC)c1 | – | 76% | 630 nM | – | 62.8 nM | –
5 | COc1cc(C2=CC=CCc3c2ccc(OC)c3OP(=O)([O-])[O-])cc(OC)c1OC.[Na+].[Na+] | – | 45% | 16000 nM | – | 29.1 nM | Activity (PC-3 [2]): Active; Activity (PC-3 [3]): inactive; Activity [4]: Non-Toxic; Activity [5]: Non-Toxic; Activity (PC-3 [6]): inactive; Activity (PC-3 [7]): 95%; Activity (PC-3 [8]): Active; Activity (PC-3 [9]): inactive; Activity (PC-3 [10]): inactive
6 | COc1ccc2c(c1O)CCCC(=O)C2(O)c1cc(OC)c(OC)c(OC)c1 (stereo not given) | 141 nM | 72% | 1200 nM | 31.4 nM | 47.6 nM | –
7 | CCOC(=O)c1c(OC)ccc2c1CCCC=C2c1cc(OC)c(OC)c(OC)c1 | 631 nM | 47% | 1000 nM | 299 nM | 353 nM | –
8 | COc1cc(C2=CC(O)CCc3c2ccc(OC)c3OC)cc(OC)c1OC (stereo not given) | 439 nM | 28% | 3800 nM | 263 nM | 432 nM | –
9 | COc1ccc2c(c1C#N)CCCC=C2c1cc(OC)c(OC)c(OC)c1 | 860 nM | 62% | 1100 nM | 64.8 nM | 434 nM | –
10 | COc1ccc(/C=C\c2cc(OC)c(OC)c(OC)c2)cc1OP(=O)(O)O [FOSBRETABULIN DISODIUM] | 3.23 nM | – | – | 1.19 nM | 1.94 nM | –
11 | COc1cc(C2(O)C=CCCc3c2ccc(OC)c3OC)cc(OC)c1OC (stereo not given) | 26000 nM | 0% | > 20000 nM | 27200 nM | 70500 nM | –
12 | COc1ccc2c(c1C#N)CCC=C2c1cc(OC)c(OC)c(OC)c1 | 25.2 nM | 73% | 370 nM | 38.4 nM | 60.5 nM | –
13 | COc1ccc(/C=C\c2cc(OC)c(OC)c(OC)c2)cc1O [COMBRETASTATIN A4] | 3.27 nM | – | – | 4.55 nM | 2.23 nM | –
14 | COc1ccc2c(c1O)CCC(NC(C)=O)C=C2c1cc(OC)c(OC)c(OC)c1 (stereo not given) | 1200 nM | 0.4% | – | – | 334 nM | –
15 | COc1ccc2c(c1O)CCCCC2(O)c1cc(OC)c(OC)c(OC)c1 (stereo not given) | 33 nM | – | > 20000 nM | 394 nM | 173 nM | –
16 | COc1ccc2c(c1O)CC=CC=C2c1cc(OC)c(OC)c(OC)c1 | – | 95% | 480 nM | – | 58.1 nM | inhibition (Tubulin (Homo sapiens) [11]): 68%
17 | COc1ccc2c(c1C=O)CCCC=C2c1cc(OC)c(OC)c(OC)c1 | 40.2 nM | 61% | 3200 nM | 57.2 nM | 84.7 nM | –
18 | COc1ccc2c(c1O)CCCC(O)C2(O)c1cc(OC)c(OC)c(OC)c1 (stereo not given) | 4040 nM | 0% | > 20000 nM | 3030 nM | 3860 nM | –
19 | CC(=O)O[C@H]1C(=O)[C@@]2(C)[C@H]([C@H](OC(=O)c3ccccc3)[C@]3(O)C[C@H](OC(=O)[C@H](O)[C@@H](NC(=O)c4ccccc4)c4ccccc4)C(C)=C1C3(C)C)[C@]1(OC(C)=O)CO[C@@H]1C[C@@H]2O [PACLITAXEL] | 1.47 nM | – | – | 1.34 nM | 1.76 nM | inhibition (Tubulin (Homo sapiens) [12]): inactive
20 | COc1cc(C2CCc3c(ccc(OC)c3OC)C(=O)C2)cc(OC)c1OC (stereo not given) | 4450 nM | 0% | > 20000 nM | 5770 nM | 2000 nM | –
21 | COc1ccc2c(c1O)CCCC=C2c1cc(OC)c(OC)c(OC)c1 | – | 95% | 850 nM | – | – | inhibition (Tubulin (Homo sapiens) [13]): 73%
22 | COc1cccc2c1C(=O)c1c(O)c3c(c(O)c1C2=O)C[C@@](O)(C(=O)CO)C[C@@H]3O[C@H]1C[C@H](N)[C@H](O)[C@H](C)O1 [DOXORUBICIN] | 134 nM | – | – | 78.9 nM | 123 nM | –
23 | COc1ccc2c(c1C)CCCC(Br)=C2c1cc(OC)c(OC)c(OC)c1 | 423 nM | – | 4900 nM | 312 nM | 449 nM | inhibition (Tubulin (Homo sapiens) [13]): 35%
